In ChEMBL document CHEMBL2010670, “Discovery of a clinical stage multi-kinase inhibitor sodium (E)-2-{2-methoxy-5-[(2',4',6'-trimethoxystyrylsulfonyl)methyl]phenylamino}acetate (ON 01910.Na): synthesis, structure-activity relationship, and biological activity” (J Med Chem, 2011):

What was measured:
T47D = assay: Cytotoxicity against human T47D cells after 96 hrs by trypan blue exclusion assay; assay type: functional, cell-based
In short: (§1)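 Cells grown in DMEM or RPMI with 10% FBS and 1 unit/mL penicillin-streptomycin, seeded at 1.0 × 10⁵ cells/mL/well in 6-well dishes; compound added 24 h later at various concentrations. After 96 h of treatment, viable cells counted by trypan blue exclusion in duplicate wells; dose-response end point.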

K562 = assay: Cytotoxicity against human K562 cells after 96 hrs by trypan blue exclusion assay; assay type: functional, cell-based; settings: k562
In short: (§2)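 Cells grown in DMEM or RPMI with 10% FBS and penicillin-streptomycin, seeded at 1.0 × 10⁵ cells/mL/well in 6-well dishes. Compound added at a range of concentrations 24 h after seeding. Viable cells counted by trypan blue exclusion from duplicate wells after 96 h of exposure; dose-response end point.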

[1] = Cytotoxicity against human WM983A cells after 96 hrs by trypan blue exclusion assay; assay type: functional, cell-based; in short: as §1
[2] = Aqueous solubility of the compound; assay type: physicochemical; settings: water
[3] = Cytotoxicity against human WM793 cells after 96 hrs by trypan blue exclusion assay; assay type: functional, cell-based; settings: WM793, 96 h; in short: as §1
NCI-H1975 = assay: Cytotoxicity against human NCI-H1975 cells after 96 hrs by trypan blue exclusion assay; assay type: functional, cell-based; settings: NCI-H1975, 96 h; in short: as §2
[4] = Cytotoxicity against human WM3211 cells after 96 hrs by trypan blue exclusion assay; assay type: functional, cell-based; settings: WM3211, 96 h; in short: as §1
DLD-1 = assay: Cytotoxicity against human DLD1 cells after 96 hrs by trypan blue exclusion assay; assay type: functional, cell-based; settings: DLD-1, 96 h; in short: as §2
HCT-15 = assay: Cytotoxicity against human HCT15 cells after 96 hrs by trypan blue exclusion assay; assay type: functional, cell-based; settings: HCT-15, 96 h; in short: as §2
MCF7 = assay: Cytotoxicity against human MCF7 cells after 96 hrs by trypan blue exclusion assay; assay type: functional, cell-based; settings: MCF7, 96 h; in short: as §2
MDA-MB-231 = assay: Cytotoxicity against human MDA-MB-231 cells after 96 hrs by trypan blue exclusion assay; assay type: functional, cell-based; settings: MDA-MB-231, 96 h; in short: as §2
OPM-2 = assay: Cytotoxicity against human OPM2 cells after 96 hrs by trypan blue exclusion assay; assay type: functional, cell-based; settings: OPM-2, 96 h; in short: as §2
Mus musculus = assay: Toxicity against NCR-nu/nu, Taconic mouse xenografted with human BT20 cells assessed as decrease in body weight at 200 mg/kg, ip administered every other day for 22 days; assay type: organism-based, BT-20; design: dose 200 mg/kg, route intraperitoneal; scale not given: the % may be the effect or the level left; settings: in vivo, 528 h
In short: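 Female athymic nude mice bearing subcutaneous BT20 hind-leg xenografts (0.5–1.0 × 10⁷ cells) grouped about 14 days later at ~70 mm³ (N=9). Dosed 200 mg/kg in PBS or PBS alone, Q2D × 20; methods state tail-vein IV, legend states IP. Body weight recorded at each tumor measurement, three times weekly; observed for toxicity signs; mean ± SEM.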

DU-145 = assay: Cytotoxicity against human DU145 cells after 96 hrs by trypan blue exclusion assay; assay type: functional, cell-based; settings: du-145; in short: as §2
CCRF-CEM = assay: Cytotoxicity against human CEM cells assessed as cell viability after 96 hrs by trypan blue exclusion; assay type: functional, cell-based; in short: as §2
[5] = Cytotoxicity against human NAMALWA cells after 96 hrs by trypan blue exclusion assay; assay type: functional, cell-based; settings: NAMALVA; in short: as §2
HFL1 = assay: Cell cycle arrest in human HFL1 cells assessed as accumulation of cells in G2/M phase at 0.1 to 1 uM after 24 hrs by propidium iodide staining-based flow cytometric analysis; assay type: ADME; settings: hfl1, 24 h
In short: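 DMEM with 10% FBS; 1.0 × 10⁶ cells/dish, treated 24 h after plating and harvested 24 h after treatment. Trypsinized cells were pooled with floating cells, PBS-washed and fixed in ice-cold 70% ethanol for ≥24 h. Cells were stained with propidium iodide plus RNase A for 30 min at 37 °C. DNA content was read by flow cytometry with cell-cycle modelling.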

[6] = Cytotoxicity against human GRANTA-519 cells after 96 hrs by trypan blue exclusion assay; assay type: functional, cell-based; settings: Granta-519, 96 h; in short: as §2
BT-474 = assay: Cytotoxicity against human BT474 cells after 96 hrs by trypan blue exclusion assay; assay type: functional, cell-based; settings: BT-474, 96 h; in short: as §2
[7] = Cytotoxicity against human PS41 cells after 96 hrs by trypan blue exclusion assay; assay type: cell-based; settings: PS41, 96 h; in short: as §2
CEM/C2 [8] = assay: Cytotoxicity against multidrug-resistant human CEM/C2 cells assessed as cell viability after 96 hrs by trypan blue exclusion; assay type: functional, cell-based; settings: CEM/C2, 96 h; in short: as §1
CEM/C2 [9] = assay: Resistance ratio of IC50 for human CEM cells to IC50 for multidrug-resistant human CEM/C2 cells; assay type: functional
In short: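 Cells were grown in DMEM or RPMI with 10% FBS and plated at 1.0 × 10⁵ cells/mL/well in 6-well dishes. Compound was added 24 h later at various concentrations for 96 h. Viable cells were counted from duplicate wells by trypan blue exclusion, and the IC50 of each line gave the ratio.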

Daudi = assay: Cytotoxicity against human Daudi cells after 96 hrs by trypan blue exclusion assay; assay type: functional, cell-based; in short: as §2
HUVEC = assay: Cytotoxicity against HUVEC after 96 hrs by trypan blue exclusion assay; assay type: cell-based; settings: Homo sapiens; in short: as §2
KB = assay: Cytotoxicity against human KB cells after 96 hrs by trypan blue exclusion assay; assay type: functional, cell-based; in short: as §2
[10] = Cytotoxicity against multidrug-resistant human 2008/17/4 cells assessed as cell viability after 96 hrs by trypan blue exclusion; assay type: functional, cell-based; in short: as §1
[11] = Cytotoxicity against human WM278 cells after 96 hrs by trypan blue exclusion assay; assay type: functional, cell-based; settings: WM278, 96 h; in short: as §1
RPMI-7951 = assay: Cytotoxicity against human RPMI7951 cells after 96 hrs by trypan blue exclusion assay; assay type: functional, cell-based; settings: RPMI-7951, 96 h; in short: as §1
NCI-H157 = assay: Cytotoxicity against human NCI-H157 cells after 96 hrs by trypan blue exclusion assay; assay type: functional, cell-based; settings: NCI-H157, 96 h; in short: as §2
BXPC-3 = assay: Cytotoxicity against human BxPC3 cells after 96 hrs by trypan blue exclusion assay; assay type: functional, cell-based; settings: BXPC-3, 96 h; in short: as §2
Raji = assay: Cytotoxicity against human Raji cells after 96 hrs by trypan blue exclusion assay; assay type: functional, cell-based; in short: as §1
[12] = Cytotoxicity against multidrug-resistant human MES-SA/Dx5 cells assessed as cell viability after 96 hrs by trypan blue exclusion; assay type: functional, cell-based; settings: MES-SA/Dx5, 96 h; in short: as §1
[13] = Cytotoxicity against human U87 cells after 96 hrs by trypan blue exclusion assay; assay type: functional, cell-based, U-87MG ATCC; settings: U-87 MG; in short: as §1
BT-20 = assay: Cytotoxicity against human BT20 cells after 96 hrs by trypan blue exclusion assay; assay type: functional, cell-based; settings: BT-20, 96 h; in short: as §2
[14] = Cytotoxicity against human DND1A cells after 96 hrs by trypan blue exclusion assay; assay type: functional, cell-based; in short: as §2
[15] = Cytotoxicity against human RF48 cells after 96 hrs by trypan blue exclusion assay; assay type: functional, cell-based; settings: RF48, 96 h; in short: as §1
SW480 = assay: Cytotoxicity against human SW480 cells after 96 hrs by trypan blue exclusion assay; assay type: functional, cell-based; settings: SW480, 96 h; in short: as §1
Bel-7402 = assay: Cytotoxicity against human Bel7402 cells after 96 hrs by trypan blue exclusion assay; assay type: functional, cell-based; settings: Bel-7402, 96 h; in short: as §2
2008 = assay: Cytotoxicity against human 2008 cells assessed as cell viability after 96 hrs by trypan blue exclusion; assay type: functional, cell-based; settings: Homo sapiens, 2008, 96 h; in short: as §2
U-937 = assay: Cytotoxicity against human U937 cells after 96 hrs by trypan blue exclusion assay; assay type: functional, cell-based; settings: U-937, 96 h; in short: as §1
[16] = Cytotoxicity against human WM239A cells after 96 hrs by trypan blue exclusion assay; assay type: functional, cell-based; in short: as §1
A549 = assay: Cytotoxicity against human A549 cells after 96 hrs by trypan blue exclusion assay; assay type: functional, cell-based; settings: A549, 96 h; in short: as §2

Compound `COc1cc(OC)c(/C=C/S(=O)(=O)Cc2ccc(OC)c(NCC(=O)[O-])c2)c(OC)c1.[Na+]` [RIGOSERTIB SODIUM] has an IC50 (T47D) of 170 nM, an IC50 (K562) of 15 nM and an IC50 [1] of 40 nM. The solubility [2] was 28 mg/mL, the IC50 [3] was 75 nM and the IC50 (NCI-H1975) was 90 nM. The IC50 [4] was 75 nM, the IC50 (DLD-1) was 150 nM and the IC50 (HCT-15) was 90 nM. For the same compound, the IC50 (MCF7) was 75 nM, the IC50 (MDA-MB-231) was 25 nM and the IC50 (OPM-2) was 15 nM. The Activity (Mus musculus) was < 10%, the IC50 (DU-145) was 100 nM and the IC50 (CCRF-CEM) was 100 nM. For the same compound, the IC50 [5] was 75 nM, the Activity (HFL1) was “Toxic” and the IC50 [6] was 75 nM. The IC50 (BT-474) was 50 nM, the IC50 [7] was > 100000 nM and the IC50 (CEM/C2 [8]) was 50 nM. The “Ratio IC50” value (CEM/C2 [9]) was 2, the IC50 (Daudi) was 150 nM and the IC50 (HUVEC) was > 100000 nM. It also gave an IC50 (KB) of 70 nM, an IC50 [10] of 100 nM and an IC50 [11] of 150 nM. For the same compound, the IC50 (RPMI-7951) was 25 nM, the IC50 (NCI-H157) was 80 nM and the IC50 (BXPC-3) was 75 nM. It also gave an IC50 (Raji) of 75 nM, an IC50 [12] of 100 nM and an IC50 [13] of 80 nM. It also gave an IC50 (BT-20) of 80 nM, an IC50 [14] of 75 nM and an IC50 [15] of 50 nM. For the same compound, the IC50 (SW480) was 60 nM, the IC50 (Bel-7402) was 100 nM and the IC50 2008 was 150 nM. The IC50 (U-937) was 10 nM, the IC50 [16] was 75 nM and the IC50 (A549) was 90 nM.
